Reference: ChEMBL document CHEMBL1128548, “Synthesis and evaluation of 5-amino-5,6,7,8-tetrahydroquinolinones as potential agents for the treatment of Alzheimer's disease” (J Med Chem, 1995)
Several values for one entry are separate records, joined by “and”; a condition that tells them apart may be missing. Equal values may be shown once. Activity calls are given as the source filed them.

Columns and labels:
Acetylcholinesterase = target: T1, Acetylcholinesterase (Rattus norvegicus, UniProt P37136); assay: Acetylcholinesterase inhibitory activity in rat striatal homogenates
T1 sequence (P37136 whole entry): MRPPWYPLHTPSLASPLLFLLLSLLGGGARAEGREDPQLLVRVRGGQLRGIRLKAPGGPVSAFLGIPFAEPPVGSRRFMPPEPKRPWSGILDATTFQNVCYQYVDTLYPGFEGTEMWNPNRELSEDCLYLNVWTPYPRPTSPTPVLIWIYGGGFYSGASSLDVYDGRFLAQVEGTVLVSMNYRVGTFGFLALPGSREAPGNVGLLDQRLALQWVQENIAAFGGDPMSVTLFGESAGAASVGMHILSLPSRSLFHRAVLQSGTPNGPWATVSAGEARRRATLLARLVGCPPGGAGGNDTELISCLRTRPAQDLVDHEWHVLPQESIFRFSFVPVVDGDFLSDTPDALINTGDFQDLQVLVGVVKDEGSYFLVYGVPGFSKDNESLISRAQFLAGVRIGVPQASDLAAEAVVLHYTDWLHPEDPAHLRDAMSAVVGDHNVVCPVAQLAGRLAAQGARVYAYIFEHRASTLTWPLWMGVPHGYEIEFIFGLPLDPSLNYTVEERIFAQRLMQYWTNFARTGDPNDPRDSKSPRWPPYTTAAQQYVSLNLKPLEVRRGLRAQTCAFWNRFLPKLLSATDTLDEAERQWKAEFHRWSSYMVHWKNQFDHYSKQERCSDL

Mus musculus [1] = species on record: Mus musculus; assay: Active dose for reversal of Scopolamine dementia(SDDA) activity in mouse; NA =' not active'; format: functional, organism-based
Procedure, shortened: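 Male CFW mice, 15 per group (vehicle/vehicle, scopolamine/vehicle, scopolamine/drug). Scopolamine hydrobromide 3.0 mg/kg sc 30 min before training, test compound in distilled water 5 min before. Step-through passive avoidance retested 24 h later without shock, recording latency. Cutoff is the second-longest scopolamine/vehicle latency. A dose is active if 20% of mice exceed the cutoff.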

Mus musculus [2] = assay: Active dose for reversal of Scopolamine dementia activity in mouse following s.c. administration.; format: functional
Procedure, shortened: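 Male CFW mice, 15 per group (vehicle/vehicle, scopolamine/vehicle, scopolamine/drug). Scopolamine hydrobromide 3.0 mg/kg sc 30 min before training, then test compound in distilled water 5 min before. One-trial dark passive avoidance, retested 24 h later without injection or shock. Cutoff is the second-longest scopolamine/vehicle latency. Dose is active when 20% of animals exceed cutoff. Test valid if cutoff <120 s.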

Row | Structure (SMILES) | IC50 (Acetylcholinesterase) | Active dose (Mus musculus [1]) | Active dose (Mus musculus [2])
1 | CC(C)=CCn1c2c(ccc1=O)C(NCCc1ccc(Cl)c(C(F)(F)F)c1)CCC2 (stereo not given) | 0.79 µM | inactive | 
2 | CCCn1c2c(ccc1=O)C(NCCc1cccs1)CCC2.O=C(O)/C=C/C(=O)O (stereo not given) | 5.97 µM |  | 
3 | C=CCn1c2c(ccc1=O)C(NCCc1ccc(Cl)c(Cl)c1)CCC2 (stereo not given) | 9.21 µM |  | 
4 | C/C=C1\[C@H]2C=C(C)C[C@]1(N)c1ccc(=O)[nH]c1C2 [HUPERZINE A] | 0.08 µM |  | 
5 | CC(C)=CCn1c2c(ccc1=O)C(NCCc1ccc(F)c(F)c1)CCC2 (stereo not given) | 0.98 µM |  | 
6 | CC(C)=CCn1c2c(ccc1=O)C(NCCc1cc(Cl)cc(Cl)c1)CCC2 (stereo not given) | 0.8 µM |  | 
7 | CCCCCCCCCCn1c2c(ccc1=O)C(NCCc1ccc(Cl)c(Cl)c1)CCC2 (stereo not given) | 33.7 µM |  | 
8 | Cc1ccc(CCNC2CCCc3c2ccc(=O)n3C)cc1 (stereo not given) | 18.2 µM |  | 
9 | O=c1ccc2c(n1CCc1ccccc1)CCCC2NCCc1ccc(Cl)c(Cl)c1 (stereo not given) | 50.4 µM |  | 
10 | CC(C)=CCn1c2c(ccc1=O)C(NCCc1cccc(Cl)c1)CCC2 (stereo not given) | 0.52 µM | inactive | 
11 | CC(C)=CCn1c2c(ccc1=O)C(NCCc1cc(Cl)ccc1Cl)CCC2 (stereo not given) | 1.36 µM |  | 
12 | NC1(Cc2ccccc2)CCCc2[nH]c(=O)ccc21 (stereo not given) | > 100 µM |  | 
13 | Oc1ccc2c(n1)CCCC2NCCc1ccccc1 (stereo not given) | > 100 µM |  | 
14 | O=c1ccc2c(n1Cc1ccccc1)CCCC2NCCc1ccc(Cl)c(Cl)c1 (stereo not given) | 17.3 µM |  | 
15 | Cn1c2c(ccc1=O)C(NCc1ccccc1)CCC2 (stereo not given) | > 100 µM |  | 
16 | CC(C)n1c2c(ccc1=O)C(NCCc1ccc(Cl)c(Cl)c1)CCC2 (stereo not given) | 34.5 µM |  | 
17 | CC1(N)CCCc2nc(O)ccc21 (stereo not given) | > 100 µM |  | 
18 | CC(C)CCn1c2c(ccc1=O)C(NCCc1ccc(Cl)c(Cl)c1)CCC2 (stereo not given) | 2.34 µM |  | 3 mg/kg

Row | Structure (SMILES) | IC50 (Acetylcholinesterase) | Active dose (Mus musculus [1]) | Active dose (Mus musculus [2])
19 | C=C(C)Cn1c2c(ccc1=O)C(NCCc1ccc(Cl)c(Cl)c1)CCC2 (stereo not given) | 5.32 µM |  | 3 mg/kg
20 | COc1ccc(CCNC2CCCc3c2ccc(=O)n3CC=C(C)C)cc1OC (stereo not given) | 1.64 µM |  | 
21 | CC(C)=CCn1c2c(ccc1=O)C(NCCc1ccccc1Cl)CCC2 (stereo not given) | 0.52 µM |  | 
22 | CCCn1c2c(ccc1=O)C(NCCc1c[nH]c3ccccc13)CCC2 (stereo not given) | 3.16 µM |  | 3 mg/kg
23 | CC(C)=CCn1c2c(ccc1=O)C(NCCc1ccc(O)cc1)CCC2 (stereo not given) | 0.4 µM |  | 
24 | CC(C)=CCn1c2c(ccc1=O)C(NCCc1ccc(Cl)c(Cl)c1)CCC2 (stereo not given) | 0.51 µM |  | 
25 | CCCn1c2c(ccc1=O)C(NCCC(C)(C)C)CCC2 (stereo not given) | 15.6 µM |  | 
26 | CC(C)=CCn1c2c(ccc1=O)C(N)CCC2 (stereo not given) | > 100 µM |  | 
27 | CC(C)Cn1c2c(ccc1=O)C(NCCc1ccc(Cl)c(Cl)c1)CCC2 (stereo not given) | 23.4 µM |  | 
28 | CCCn1c2c(ccc1=O)C(NCCc1ccccn1)CCC2 (stereo not given) | 4.34 µM | inactive | 
29 | Cn1c2c(ccc1=O)C(C)(N)CCC2 (stereo not given) | > 100 µM |  | 
30 | CCCCCCn1c2c(ccc1=O)C(NCCc1ccc(Cl)c(Cl)c1)CCC2 (stereo not given) | 3.71 µM |  | 
31 | CCCn1c2c(ccc1=O)C(NC1Cc3ccccc3C1)CCC2 (stereo not given) | 3.91 µM |  | 1 mg/kg
32 | Cn1c2c(ccc1=O)C(NCCc1ccccc1)CCC2 (stereo not given) | 18.6 µM |  | 1 mg/kg
33 | CC(C)=CCn1c2c(ccc1=O)C(NCCc1ccc(Cl)cc1Cl)CCC2 (stereo not given) | 0.79 µM |  | 1 mg/kg and 3 mg/kg
34 | COc1cccc(CCNC2CCCc3c2ccc(=O)n3CC=C(C)C)c1 (stereo not given) | 1.1 µM |  | 
35 | Cn1c2c(ccc1=O)C(NCCc1ccc(C(F)(F)F)cc1)CCC2 (stereo not given) | 12.9 µM |  | 
36 | Cn1c2c(ccc1=O)C(NCCCc1ccccc1)CCC2 (stereo not given) | 48.4 µM |  | 
